The subject of experiment [1] is dengue virus type 4. Put plainly: Activity of dengue virus 4 recombinant NS3 protease expressed in Escherichia coli C41(DE3) by fluorogenic assay. In outline: (§1)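 NS2B(H)-NS3pro from inclusion bodies, Ni-chelate and gel filtration purified under 8 M urea, refolded by dialysis. Internally quenched Abz–RRRR-XXXX–nY–NH2 peptides, 1–100 µM (12 points), enzyme 150–200 nM, 50 mM Tris–HCl pH 9.0, 20% glycerol, 37 °C. Cleavage read as fluorescence, ex 320/em 420 nm. Initial rates fitted to give Km and kcat, averaged over ≥3 independent measurements.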

Experiment [2] has as its system dengue virus type 2. In words: Activity of dengue virus 2 recombinant NS3 protease expressed in Escherichia coli C41(DE3) by fluorogenic assay. In outline:
as §1

For experiment [3], the system named is dengue virus type 1. Put plainly: Activity of dengue virus 1 recombinant NS3 protease expressed in Escherichia coli C41(DE3) by fluorogenic assay. In a few lines:
as §1

In experiment [4] the test system is dengue virus type 3. In words: Activity of dengue virus 3 recombinant NS3 protease expressed in Escherichia coli C41(DE3) by fluorogenic assay. In outline:
as §1

As a reminder, the Km is the substrate concentration at which the rate is half of its maximum. The term kcat denotes the maximal rate divided by the concentration of active sites.

Non-standard residues stand in square brackets, D forms with d. Residues, ends and D or L forms follow the SMILES beside them. Tyr(3-NO2) = N[C@@H](Cc1ccc(O)c([N+](=O)[O-])c1)C(=O)O; 2Abz = Nc1ccccc1C(=O)O

As for `C[C@H](NC(=O)CNC(=O)[C@H](C)NC(=O)[C@H](CO)NC(=O)c1ccccc1N)C(=O)N[C@@H](Cc1ccc(O)c([N+](=O)[O-])c1)C(N)=O` (H-[2Abz]SAGA[Tyr(3-NO2)]-NH2), the Km in experiment [1] was 10.5 µM; in experiment [2] it was 3.06 µM; in experiment [3] it was 23.3 µM. The kcat in experiment [1] is 0.222 s⁻¹; in experiment [2], 0.027 s⁻¹; in experiment [3], 0.227 s⁻¹.
`CC(C)[C@H](NC(=O)CNC(=O)[C@H](CO)NC(=O)c1ccccc1N)C(=O)N[C@@H](CS)C(=O)N[C@@H](Cc1ccc(O)c([N+](=O)[O-])c1)C(N)=O` (H-[2Abz]SGVC[Tyr(3-NO2)]-NH2): the Km in experiment [1] amounted to 7.06 µM; in experiment [4] it was 19.7 µM; in experiment [2] it was 4.26 µM. In addition, the catalytic constant (kcat) in experiment [1] was determined as 0.0757 s⁻¹; in experiment [4], 0.0292 s⁻¹; in experiment [2], 0.0163 s⁻¹.
In the case of `NC(=O)[C@H](Cc1ccc(O)c([N+](=O)[O-])c1)NC(=O)[C@H](CC(=O)O)NC(=O)[C@H](CO)NC(=O)[C@H](Cc1c[nH]c2ccccc12)NC(=O)[C@H](Cc1cnc[nH]1)NC(=O)c1ccccc1N` (H-[2Abz]HWSD[Tyr(3-NO2)]-NH2), the Km was determined as 9.76 µM in experiment [1], 14.9 µM in experiment [2] and 17.2 µM in experiment [3]. The kcat in experiment [1] came to 0.0108 s⁻¹; in experiment [2] it was 0.00117 s⁻¹; in experiment [3] it was 0.0025 s⁻¹.
For the compound `NC(=O)[C@H](Cc1ccc(O)c([N+](=O)[O-])c1)NC(=O)[C@H](CS)NC(=O)CNC(=O)[C@H](Cc1c[nH]c2ccccc12)NC(=O)[C@H](CO)NC(=O)c1ccccc1N` (H-[2Abz]SWGC[Tyr(3-NO2)]-NH2), in experiment [1], the Km worked out at 4.79 µM and the kcat was found to be 0.0398 s⁻¹. For the same compound, in experiment [2], the Km turned out to be 2.87 µM and the catalytic constant (kcat) amounted to 0.0065 s⁻¹.
In the same order, the values of `C[C@H](NC(=O)c1ccccc1N)C(=O)N[C@@H](Cc1cnc[nH]1)C(=O)N[C@@H](CO)C(=O)N[C@@H](CS)C(=O)N[C@@H](Cc1ccc(O)c([N+](=O)[O-])c1)C(N)=O` (H-[2Abz]AHSC[Tyr(3-NO2)]-NH2) are 4.21 µM, 0.0305 s⁻¹, 5.63 µM and 0.00433 s⁻¹.
For `NC(=O)C[C@H](NC(=O)[C@H](Cc1cnc[nH]1)NC(=O)c1ccccc1N)C(=O)N[C@@H](CS)C(=O)N[C@@H](CS)C(=O)N[C@@H](Cc1ccc(O)c([N+](=O)[O-])c1)C(N)=O` (H-[2Abz]HNCC[Tyr(3-NO2)]-NH2), the Km in experiment [1] is 3.28 µM; in experiment [4], 10 µM; in experiment [2], 8.81 µM. The kcat is 0.0157 s⁻¹ in experiment [1], 0.00283 s⁻¹ in experiment [4] and 0.00233 s⁻¹ in experiment [2].
For `CC(C)[C@H](NC(=O)[C@H](CC(=O)O)NC(=O)[C@H](CC(N)=O)NC(=O)c1ccccc1N)C(=O)N[C@@H](CC(=O)O)C(=O)N[C@@H](Cc1ccc(O)c([N+](=O)[O-])c1)C(N)=O` (H-[2Abz]NDVD[Tyr(3-NO2)]-NH2), the Km worked out at 85.9 µM in experiment [1], 43.2 µM in experiment [2] and 106 µM in experiment [3]. Moreover, the kcat in experiment [1] worked out at 0.0253 s⁻¹; in experiment [2] it was 0.00167 s⁻¹; in experiment [3], 0.006 s⁻¹.
On to `CC(C)C[C@H](NC(=O)[C@H](Cc1cnc[nH]1)NC(=O)c1ccccc1N)C(=O)N[C@H](C(=O)N[C@@H](Cc1cnc[nH]1)C(=O)N[C@@H](Cc1ccc(O)c([N+](=O)[O-])c1)C(N)=O)C(C)C` (H-[2Abz]HLVH[Tyr(3-NO2)]-NH2), for which the Km in experiment [1] was 16.3 µM; in experiment [2], 14.1 µM; in experiment [3], 8.83 µM. The kcat in experiment [1] worked out at 0.018 s⁻¹; in experiment [2] it was 0.00233 s⁻¹; in experiment [3], 0.00617 s⁻¹.
Take `C[C@H](NC(=O)c1ccccc1N)C(=O)N1CCC[C@H]1C(=O)NCC(=O)N[C@@H](CC(=O)O)C(=O)N[C@@H](Cc1ccc(O)c([N+](=O)[O-])c1)C(N)=O` (H-[2Abz]APGD[Tyr(3-NO2)]-NH2): in experiment [1], the Km stood at 89 µM and the kcat was determined as 0.0103 s⁻¹. Also, in experiment [2], the Michaelis constant (Km) came to 19.6 µM and the kcat was 0.000667 s⁻¹.

These data come from ChEMBL document CHEMBL1152244, “Proteochemometrics analysis of substrate interactions with dengue virus NS3 proteases” (Bioorg Med Chem, 2008).
